Data from PubChem BioAssay.
Inconclusive results are not listed.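 How the source made its calls, unless noted: active means inhibition over a set limit, the all-compound mean plus 3 SD, in both replicate runs; inconclusive means over that limit in just one replicate run; inactive means at or under that limit in both runs.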

Experiments:
[1] = S. cerevisiae growth inhibition in permissive medium (OD615), pilot counter-assay for S. cerevisiae lifespan shortening project, permissive growth control (AID 705;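 active means growth inhibition above 25% in both replicates, a cutoff set 3 SD above the mean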); settings: OD615, 24 h, at 10 µM, stronger effect = higher value
How it was run: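 System: Engineered DeaD yeast | Buffer or medium: SC raffinose/galactose permissive medium | Doses: 10 µM single dose, 0.25% DMSO | Times: 24 h exposure, 30 °C | Measured by: OD615 turbidity read | Read-out: Yeast growth inhibition indicated by reduced 24 h OD615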

[2] = S. cerevisiae growth inhibition in restrictive medium, OD615, pilot screen, restrictive growth control, yeast lifespan reduction project (AID 706;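 active means growth inhibition above a set limit, 3 SD over mean compound inhibition, in both replicates, cut at about 43% in these data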;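 further: modified DeaD lifespan yeast strain shifted to restrictive glucose medium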); settings: OD615, 48 h, at 10 µM, stronger effect = higher value
How it was run: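 Assay system: engineered S. cerevisiae DeaD strain; Buffer or medium: CSMM-D glucose medium; Dosing: 10 µM compound, 0.25% DMSO; Times: cell pre-growth 4 h, compound exposure 48 h, 30 °C; Detection: absorbance (optical density) measured at 615 nm.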

[3] = doxorubicin toxicity protection in MRP-1 cells – H69AR cells, CellTiter-Glo, duplicate, MRP-1 activator project, pilot screen (AID 807;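 active means viability increase at or above a cutoff of the median across tested compounds plus 3 SD, cut at about 8.5% in these data, passing the limit was not always enough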;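 further: compound pretreatment 18-22 h then 72 h combined with doxorubicin; 0% = doxorubicin alone and 100% = vehicle without doxorubicin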); settings: H69AR viability with doxorubicin, CellTiter-Glo luminescence; at 10 µM; stronger effect = higher value
[4] = viability of HCT116 without oncogenic beta-catenin – human colon tumor cells, pilot screen (AID 823;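 active means cell viability at or below a set limit in both duplicate runs, the limit being the all-compound median minus 4 SD, cut at about 23% in these data, passing the limit was not always enough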;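 further: 0% = wells killed by 20 µM Hyamine and 100% = untreated DMSO cell wells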); settings: HCT116 beta-catenin knockout viability, CellTiter-Glo, 60 h; at 10 µM; stronger effect = lower value
[5] = viability of PTEN-null HCT116 cells – cell-based, HCT116 clonal line, CellTiter-Glo, pilot screen (AID 824;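 active means viability at or below 27.92% in each of two runs, the all-compound median minus 4 SD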;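 further: 0% = 20 µM Hyamine control and 100% = vehicle cell control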); settings: HCT116 PTEN-deleted viability, 60 h, at 10 µM, stronger effect = lower value
[6] = RAM pathway blockade in budding yeast – dse1pr::URA3 reporter, 5-FOA selection, pilot screen (AID 869);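 further: 0% = DMSO wells with no growth and 100% = 10 µM 1-NA-PP1 with full growth; RAM network block rescues cells from 5-FOA so hits raise OD615 growth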; settings: S. cerevisiae dse1pr::URA3 5-FOA growth, OD615, 2 d; at 10 µM; stronger effect = higher value; strain carries analog-sensitive mutant Cbk1 kinase
[7] = RAM signaling pathway blockade in yeast – S. cerevisiae, Pdr1DBD-CYC8 efflux-inhibited sensitized strain, primary screen (AID 1298;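 active means RAM network inhibition above 8.4% in each of two replicates, 3 SD over the compound average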;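 further: 0% = DMSO untreated cells without growth and 100% = 10 µM 1-NA-PP1 full growth; higher means more yeast growth rescued from 5-FOA killing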); settings: S. cerevisiae cbk1-as DSE1-URA3 strain, 5-FOA growth OD615, 2 d; at 50 µM; stronger effect = higher value

Cn1c(=O)c2nc(-c3ccc(Cl)cc3Cl)oc2c2ccccc21
inactive: growth inhibition [1] -12.5% | growth inhibition [2] -0.105% | viability increase [3] -3.1% | viability [4] 81.1% | viability [5] 77.6% | inhibition [6] 2.31% | RAM network inhibition [7] 3.74%

CN(CCNC(=O)Cn1c(=O)sc2ccccc21)Cc1ccccc1
inactive: growth inhibition [1] -1.18% | growth inhibition [2] -7.1% | viability increase [3] -5.12% | viability [4] 77.7% | viability [5] 82.3% | inhibition [6] 1.27% | RAM network inhibition [7] -1.1%

OC(COc1ccccc1Cl)CN1CCN(CC(O)COc2ccccc2Cl)CC1 (stereo unspecified)
inactive: growth inhibition [1] 3.62% | growth inhibition [2] -11.8% | viability increase [3] -5.92% | viability [4] 73.3% | viability [5] 81.9% | inhibition [6] 0.495% | RAM network inhibition [7] 3.13%

CN(C)c1nc(N)nc(-c2ccco2)n1
inactive: growth inhibition [1] 3.19% | growth inhibition [2] 14.2% | viability increase [3] 0.01% | viability [4] 93.7% | viability [5] 103% | inhibition [6] 0.535% | RAM network inhibition [7] 0.21%

COCc1cc(C)nc(N2CCN(c3ccccc3)CC2)c1C#N
inactive: growth inhibition [1] -15.6% | growth inhibition [2] -7.64% | viability increase [3] 0.13% | viability [4] 86.3% | viability [5] 81.9% | inhibition [6] 2.28% | RAM network inhibition [7] 6.31%

NC(=O)CSc1nc2ccccc2n1-c1ccccc1
inactive: growth inhibition [1] -9.13% | growth inhibition [2] 1.74% | viability increase [3] -0.83% | viability [4] 99% | viability [5] 97.5% | inhibition [6] 0.02% | RAM network inhibition [7] 0.62%

c1nnc2c3c4c(sc3ncn12)CCC4
inactive: growth inhibition [1] -1.74% | growth inhibition [2] 15.2% | viability increase [3] -3.97% | viability [4] 96.6% | viability [5] 107% | inhibition [6] 1.25% | RAM network inhibition [7] 6.33%

Cc1ccc(C(=O)NCCn2cc(SCC(=O)Nc3cc(C)on3)c3ccccc32)cc1
inactive: growth inhibition [1] -3.4% | growth inhibition [2] 9.18% | viability increase [3] 1.75% | viability [4] 87.4% | viability [5] 96.9% | inhibition [6] 0.015% | RAM network inhibition [7] 0.42%

c1ccc(OCc2nnc3sc(C4COc5ccccc5O4)nn23)cc1 (stereo unspecified)
inactive: growth inhibition [1] 4.23% | growth inhibition [2] 5.81% | viability increase [3] -1.91% | viability [4] 99.4% | viability [5] 90% | inhibition [6] 2.56% | RAM network inhibition [7] 5.98%

COc1ccc(S(=O)(=O)Cc2ccc(C(=O)NCc3cccnc3)o2)cc1
inactive: growth inhibition [1] -4.57% | growth inhibition [2] -10.1% | viability increase [3] -5% | viability [4] 88.2% | viability [5] 84% | inhibition [6] 1% | RAM network inhibition [7] 3.45%

Cc1ccc(S(=O)(=O)Cc2ccc(C(=O)N3CCN(c4ccccn4)CC3)o2)cc1
inactive: growth inhibition [1] -6.39% | growth inhibition [2] -3.59% | viability increase [3] -4.22% | viability [4] 87.1% | viability [5] 79.8% | inhibition [6] 1.25% | RAM network inhibition [7] 3.12%

O=C(CSc1nc2sc3c(c2c(=O)n1-c1ccccc1)CCCC3)NCc1ccco1
inactive: growth inhibition [1] -7.07% | growth inhibition [2] -5.03% | viability increase [3] -7.21% | viability [4] 53.7% | viability [5] 53.8% | inhibition [6] 3.98% | RAM network inhibition [7] 6.12%

COCCNC(=O)Cn1cnc2sc(C)c(S(=O)(=O)N3CCC(C)CC3)c2c1=O
inactive: growth inhibition [1] -5.23% | growth inhibition [2] -3.64% | viability increase [3] 0.05% | viability [4] 100% | viability [5] 100% | inhibition [6] 1.68% | RAM network inhibition [7] 5.34%

O=C(Nc1ccc(N2CCOCC2)c(Cl)c1)C1CCCCC1
inactive: growth inhibition [1] 1.5% | growth inhibition [2] 4.29% | viability increase [3] -2.1% | viability [4] 97.6% | viability [5] 94.8% | inhibition [6] 0.18% | RAM network inhibition [7] 3.22%

COCCCN1C(=O)C(O)=C(C(=O)c2ccc(C)o2)C1c1cccc(Br)c1 (stereo unspecified)
inactive: growth inhibition [1] -10.6% | growth inhibition [2] -3.15% | viability increase [3] -0.41% | viability [4] 106% | viability [5] 106% | inhibition [6] -0.2% | RAM network inhibition [7] 4.3%

COc1ccc(N(CC(=O)Nc2nccs2)S(=O)(=O)c2c(C)nn(C)c2C)cc1
inactive: growth inhibition [1] -18.2% | growth inhibition [2] -6.82% | viability increase [3] -3.77% | viability [4] 93% | viability [5] 87.5% | inhibition [6] 3% | RAM network inhibition [7] 3.8%

CCOC(=O)N1CCN(C(=O)Cn2ncc3c2-c2ccccc2OC3)CC1
inactive: growth inhibition [1] -14% | growth inhibition [2] -8.46% | viability increase [3] -1.16% | viability [4] 102% | viability [5] 95.9% | inhibition [6] 0.82% | RAM network inhibition [7] -1.43%

CC1=CC(c2ccccc2)n2nc(NS(=O)(=O)c3ccc(C)cc3)nc2N1 (stereo unspecified)
inactive: growth inhibition [1] -9.59% | growth inhibition [2] 5.79% | viability increase [3] -1.29% | viability [4] 100% | viability [5] 99.5% | inhibition [6] 0.09% | RAM network inhibition [7] 2.86%
